# Measurements as given in ChEMBL document CHEMBL2157880, “Synthesis, antimycobacterial and antibacterial activity of ciprofloxacin derivatives containing a N-substituted benzyl moiety” (2012).
# Tests used:
# Assay type in all cases: functional
# [1] = test system: Mycobacterium tuberculosis; experiment: Antimycobacterial activity against Mycobacterium tuberculosis H37Rv ATCC 27294 by microplate alamar blue assay
# Method in brief: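 Microplate Alamar Blue fluorescence assay on strain H37Rv ATCC 27294. MIC was the lowest concentration cutting fluorescence by ≥90% against the mean of replicate bacterium-only controls.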
# [2] = test system: Klebsiella pneumoniae; experiment: Antibacterial activity against extended spectrum beta-lactamases producing Klebsiella pneumoniae 10-3 after 18 to 24 hrs by NCCLS method
# Method in brief: (§1)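 Standard NCCLS (M100-S11) MIC testing against Gram-positive and Gram-negative strains. Plates were incubated at 35 °C for 18–24 h. The MIC was read as the lowest concentration giving complete inhibition of visible bacterial growth.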
# [3] = test system: Klebsiella pneumoniae; experiment: Antibacterial activity against extended spectrum beta-lactamases producing Klebsiella pneumoniae 10-2 after 18 to 24 hrs by NCCLS method; method in brief: as §1
# [4] = test system: Pseudomonas aeruginosa; experiment: Antibacterial activity against Pseudomonas aeruginosa 10-9 after 18 to 24 hrs by NCCLS method; method in brief: as §1
# [5] = test system: Klebsiella pneumoniae; experiment: Antibacterial activity against extended spectrum beta-lactamases producing Klebsiella pneumoniae 10-1 after 18 to 24 hrs by NCCLS method; method in brief: as §1
# [6] = test system: Staphylococcus aureus; experiment: Antibacterial activity against methicillin-sensitive Staphylococcus aureus 10-14 after 18 to 24 hrs by NCCLS method; method in brief: as §1
# [7] = test system: Klebsiella pneumoniae; experiment: Antibacterial activity against Klebsiella pneumoniae 10-2 after 18 to 24 hrs by NCCLS method; method in brief: as §1
# [8] = test system: Escherichia coli; experiment: Antibacterial activity against Escherichia coli 10-3 after 18 to 24 hrs by NCCLS method; method in brief: as §1
# [9] = test system: Escherichia coli; experiment: Antibacterial activity against extended spectrum beta-lactamases producing Escherichia coli 10-2 after 18 to 24 hrs by NCCLS method; method in brief: as §1
# [10] = test system: Pseudomonas aeruginosa; experiment: Antibacterial activity against Pseudomonas aeruginosa 10-20 after 18 to 24 hrs by NCCLS method; method in brief: as §1
# [11] = test system: Enterococcus faecalis; experiment: Antibacterial activity against Enterococcus faecalis 10-7 after 18 to 24 hrs by NCCLS method; method in brief: as §1
# [12] = test system: Staphylococcus aureus; experiment: Antibacterial activity against methicillin-sensitive Staphylococcus aureus 10-11 after 18 to 24 hrs by NCCLS method; method in brief: as §1
# [13] = test system: Enterococcus faecalis; experiment: Antibacterial activity against Enterococcus faecalis 10-6 after 18 to 24 hrs by NCCLS method; method in brief: as §1
# [14] = test system: Escherichia coli; experiment: Antibacterial activity against extended spectrum beta-lactamases producing Escherichia coli 10-4 after 18 to 24 hrs by NCCLS method; method in brief: as §1
# [15] = test system: Pseudomonas aeruginosa; experiment: Antibacterial activity against Pseudomonas aeruginosa 10-18 after 18 to 24 hrs by NCCLS method; method in brief: as §1
# [16] = test system: Staphylococcus aureus; experiment: Antibacterial activity against methicillin-resistant Staphylococcus aureus 10-13 after 18 to 24 hrs by NCCLS method
# Method in brief: (§2)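 Incubated at 35 °C for 18–24 h under NCCLS (M100-S11) standards. MIC was read as the lowest concentration giving complete inhibition of visible bacterial growth.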
# [17] = test system: Pseudomonas aeruginosa; experiment: Antibacterial activity against Pseudomonas aeruginosa 10-15 after 18 to 24 hrs by NCCLS method; method in brief: as §1
# [18] = test system: Staphylococcus aureus; experiment: Antibacterial activity against methicillin-resistant Staphylococcus aureus 10-11 after 18 to 24 hrs by NCCLS method; method in brief: as §2
# [19] = test system: Escherichia coli; experiment: Antibacterial activity against Escherichia coli 10-1 after 18 to 24 hrs by NCCLS method; method in brief: as §1
# [20] = test system: Klebsiella pneumoniae; experiment: Antibacterial activity against Klebsiella pneumoniae 10-3 after 18 to 24 hrs by NCCLS method; method in brief: as §1
# [21] = test system: Streptococcus pneumoniae; experiment: Antibacterial activity against Streptococcus pneumoniae 10-1 after 18 to 24 hrs by NCCLS method; method in brief: as §1
# [22] = test system: Streptococcus pneumoniae; experiment: Antibacterial activity against Streptococcus pneumoniae 10-6 after 18 to 24 hrs by NCCLS method; method in brief: as §1
# [23] = test system: Staphylococcus epidermidis; experiment: Antibacterial activity against methicillin-resistant Staphylococcus epidermidis 10-10 after 18 to 24 hrs by NCCLS method; method in brief: as §2
# [24] = test system: Escherichia coli; experiment: Antibacterial activity against Escherichia coli 10-2 after 18 to 24 hrs by NCCLS method; method in brief: as §1
# [25] = test system: Staphylococcus epidermidis; experiment: Antibacterial activity against methicillin-resistant Staphylococcus epidermidis 10-13 after 18 to 24 hrs by NCCLS method; method in brief: as §2
# [26] = test system: Klebsiella pneumoniae; experiment: Antibacterial activity against Klebsiella pneumoniae 10-4 after 18 to 24 hrs by NCCLS method; method in brief: as §1
# [27] = test system: Pseudomonas aeruginosa; experiment: Antibacterial activity against Pseudomonas aeruginosa 10-12 after 18 to 24 hrs by NCCLS method; method in brief: as §1
# [28] = test system: Staphylococcus epidermidis; experiment: Antibacterial activity against methicillin-sensitive Staphylococcus epidermidis 10-15 after 18 to 24 hrs by NCCLS method; method in brief: as §2
# [29] = test system: Staphylococcus epidermidis; experiment: Antibacterial activity against methicillin-sensitive Staphylococcus epidermidis 10-11 after 18 to 24 hrs by NCCLS method; method in brief: as §1
# [30] = test system: Staphylococcus aureus; experiment: Antibacterial activity against methicillin-resistant Staphylococcus aureus 10-15 after 18 to 24 hrs by NCCLS method; method in brief: as §2
# [31] = test system: Escherichia coli; experiment: Antibacterial activity against Escherichia coli ATCC 25922 after 18 to 24 hrs by NCCLS method; method in brief: as §1
# [32] = test system: Enterococcus faecium; experiment: Antibacterial activity against Enterococcus faecium 10-6 after 18 to 24 hrs by NCCLS method; method in brief: as §1
# [33] = test system: Pseudomonas aeruginosa; experiment: Antibacterial activity against Pseudomonas aeruginosa 10-5 after 18 to 24 hrs by NCCLS method; method in brief: as §1
# [34] = test system: Staphylococcus aureus; experiment: Antibacterial activity against methicillin-sensitive Staphylococcus aureus 10-13 after 18 to 24 hrs by NCCLS method; method in brief: as §1
# [35] = test system: Staphylococcus aureus; experiment: Antibacterial activity against Staphylococcus aureus ATCC 2592 after 18 to 24 hrs by NCCLS method; method in brief: as §1
# [36] = test system: Enterococcus faecalis; experiment: Antibacterial activity against Enterococcus faecalis 10-5 after 18 to 24 hrs by NCCLS method; method in brief: as §1
# [37] = test system: Escherichia coli; experiment: Antibacterial activity against extended spectrum beta-lactamases producing Escherichia coli 10-3 after 18 to 24 hrs by NCCLS method; method in brief: as §1
# [38] = test system: Enterococcus faecium; experiment: Antibacterial activity against Enterococcus faecium 10-9 after 18 to 24 hrs by NCCLS method; method in brief: as §1
Structure (SMILES),MIC [1] [µg/mL],MIC [2] [µg/mL],MIC [3] [µg/mL],MIC [4] [µg/mL],MIC [5] [µg/mL],MIC [6] [µg/mL],MIC [7] [µg/mL],MIC [8] [µg/mL],MIC [9] [µg/mL],MIC [10] [µg/mL],MIC [11] [µg/mL],MIC [12] [µg/mL],MIC [13] [µg/mL],MIC [14] [µg/mL],MIC [15] [µg/mL],MIC [16] [µg/mL],MIC [17] [µg/mL],MIC [18] [µg/mL],MIC [19] [µg/mL],MIC [20] [µg/mL],further results
COc1ccc(CN2CCN(c3cc4c(cc3F)c(=O)c(C(=O)O)cn4C3CC3)CC2)c(OC)c1OC,16,> 128,> 128,32,> 128,0.125,> 128,64,> 128,32,64,0.125,> 128,64,64,64,32,16,> 128,16,MIC [21]: 8 µg/mL; MIC [22]: 64 µg/mL; MIC [23]: 64 µg/mL; MIC [24]: 16 µg/mL; MIC [25]: 64 µg/mL; MIC [26]: > 128 µg/mL; MIC [27]: 64 µg/mL; MIC [28]: 16 µg/mL; MIC [29]: 0.25 µg/mL; MIC [30]: 16 µg/mL; MIC [31]: 0.5 µg/mL; MIC [32]: 8 µg/mL; MIC [33]: 32 µg/mL; MIC [34]: 0.25 µg/mL; MIC [35]: 0.5 µg/mL; MIC [36]: 16 µg/mL; MIC [37]: > 128 µg/mL; MIC [38]: 32 µg/mL
COc1ccc(CN2CCN(c3cc4c(cc3F)c(=O)c(C(=O)O)cn4C3CC3)CC2)cc1OC,16,> 128,> 128,64,> 128,0.25,> 128,64,> 128,128,64,0.125,> 128,64,64,64,32,32,> 128,16,MIC [21]: 2 µg/mL; MIC [22]: 32 µg/mL; MIC [23]: 8 µg/mL; MIC [24]: 16 µg/mL; MIC [25]: 32 µg/mL; MIC [26]: > 128 µg/mL; MIC [27]: 32 µg/mL; MIC [28]: 8 µg/mL; MIC [29]: 4 µg/mL; MIC [30]: 16 µg/mL; MIC [31]: 0.5 µg/mL; MIC [32]: 4 µg/mL; MIC [33]: 32 µg/mL; MIC [34]: 0.125 µg/mL; MIC [35]: 0.125 µg/mL; MIC [36]: 8 µg/mL; MIC [37]: > 128 µg/mL; MIC [38]: 64 µg/mL
